Test results published in ChEMBL document CHEMBL1148489, “Synthesis and structure-activity relationships of 1-arylmethyl-5-aryl-6-methyluracils as potent gonadotropin-releasing hormone receptor antagonists” (J Med Chem, 2004).

Columns and labels:
[1] = biological target: T1, Gonadotropin-releasing hormone receptor (Homo sapiens, UniProt P30968); experiment: Binding affinity evaluated by the ability to inhibit des-Gly10[125I]Tyr5,D-Leu6,NMeLeu7,Pro9-NEt]- Gonadotropin-releasing hormone binding to cloned human Gonadotropin-releasing hormone receptor expressed in HEK293 cells; format: cell-based
T1 sequence (P30968 whole entry): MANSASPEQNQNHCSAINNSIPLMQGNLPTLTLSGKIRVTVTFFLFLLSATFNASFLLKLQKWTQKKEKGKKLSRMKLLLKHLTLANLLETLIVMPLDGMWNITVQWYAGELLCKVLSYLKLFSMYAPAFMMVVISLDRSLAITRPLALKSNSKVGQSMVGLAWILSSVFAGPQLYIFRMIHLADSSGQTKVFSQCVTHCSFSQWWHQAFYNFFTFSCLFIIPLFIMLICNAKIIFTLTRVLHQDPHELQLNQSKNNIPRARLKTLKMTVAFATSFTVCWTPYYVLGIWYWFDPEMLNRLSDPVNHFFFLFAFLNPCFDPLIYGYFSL

[2] = biological target: T1, Gonadotropin-releasing hormone receptor; experiment: In vitro inhibition of [Ca2+] influx in RBL cells expressing Gonadotropin-releasing hormone receptor; format: functional, cell-based
Outline: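 RBL cells stably expressing full-length human GnRH receptor, attached overnight and loaded with 2 μM Fluo-4 for 1 h at 37 °C. Cells washed, then preincubated 1 min with increasing compound before 5 nM GnRH stimulation. Ca2+ flux read as fluorescence on FLIPR; IC50 derived.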

[3] = biological target: T2, Gonadotropin-releasing hormone receptor (Rattus norvegicus, UniProt P30969); experiment: In vivo inhibition of rat Gonadotropin-releasing hormone receptor; format: organism-based
T2 sequence (P30969 whole entry): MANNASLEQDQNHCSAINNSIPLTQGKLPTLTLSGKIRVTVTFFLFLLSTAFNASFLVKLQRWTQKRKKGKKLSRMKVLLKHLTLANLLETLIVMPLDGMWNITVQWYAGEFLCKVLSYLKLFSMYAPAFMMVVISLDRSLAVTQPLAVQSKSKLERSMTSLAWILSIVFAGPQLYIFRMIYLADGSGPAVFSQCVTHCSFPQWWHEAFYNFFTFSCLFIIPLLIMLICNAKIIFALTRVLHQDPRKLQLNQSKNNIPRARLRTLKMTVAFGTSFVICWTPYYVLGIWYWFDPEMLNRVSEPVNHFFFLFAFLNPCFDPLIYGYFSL

[4] = Half life was determined; format: ADME, organism-based; details: mouse, in vivo
Outline: (§1)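 Terminal blood at preset times, composite sampling, plus hepatic portal vein samples under isoflurane. Plasma flash-frozen; LLOQ 5 ng/mL. Parameters from a noncompartmental model.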

[5] = tested on: Mus musculus; experiment: AUC value was determined after oral administration; format: ADME, organism-based, Plasma; details: in vivo; outline: as §1
[6] = Oral bioavailability in mouse; format: ADME, organism-based; details: in vivo; outline: as §1
[7] = Clearance value was determined; format: ADME, organism-based; details: mouse, in vivo; outline: as §1
[8] = biological target: T2, Gonadotropin-releasing hormone receptor; experiment: In vivo inhibition of rat Gonadotropin releasing hormone receptor; format: organism-based

SMILES: Cc1c(-c2ccc(C(C)C)cc2)c(=O)n(CCN(C)CCc2ccccn2)c(=O)n1Cc1c(F)cccc1F
- Ki [1]: 110 nM

SMILES: COc1ccc(-c2c(C)n(Cc3c(F)cccc3F)c(=O)n(CCN(C)CCc3ccccn3)c2=O)cc1OC
- Ki [1]: 4800 nM

SMILES: CCc1ccc(CN[C@@H](C)Cn2c(=O)c(-c3cccc(OC)c3F)c(C)n(Cc3c(F)cccc3F)c2=O)o1
- IC50 [2]: 27 nM
- Ki [1]: 15 nM
- Ki [3]: 4900 nM

SMILES: CSc1ccc(-c2c(C)n(Cc3c(F)cccc3F)c(=O)n(CCN(C)CCc3ccccn3)c2=O)cc1
- Ki [1]: 120 nM

SMILES: Cc1c(-c2cccc(Cl)c2)c(=O)n(CCN(C)CCc2ccccn2)c(=O)n1Cc1c(F)cccc1F
- Ki [1]: 370 nM

SMILES: COc1cccc(-c2c(C)n(Cc3c(F)cccc3F)c(=O)n(C[C@H](C)NC3CCCC3)c2=O)c1F
- half-life [4]: 36 min
- AUC [5]: 57 ng·h/mL
- bioavailability [6]: 2.2%
- clearance [7]: 70.7 mL/min/kg

SMILES: COc1cc(-c2c(C)n(Cc3c(F)cccc3F)c(=O)n(CCN(C)CCc3ccccn3)c2=O)cc(OC)c1OC
- Ki [1]: 10800 nM

SMILES: Cc1c(-c2ccc3ccccc3c2)c(=O)n(CCN(C)CCc2ccccn2)c(=O)n1Cc1c(F)cccc1F
- Ki [1]: 460 nM

SMILES: Cc1c(-c2ccc3oc4ccccc4c3c2)c(=O)n(CCN(C)CCc2ccccn2)c(=O)n1Cc1c(F)cccc1F
- Ki [1]: 170 nM

SMILES: COCc1cccc(-c2c(C)n(Cc3c(F)cccc3F)c(=O)n(CCN(C)CCc3ccccn3)c2=O)c1
- Ki [1]: 1500 nM

SMILES: Cc1ccc(-c2c(C)n(Cc3c(F)cccc3F)c(=O)n(CCN(C)CCc3ccccn3)c2=O)cc1
- Ki [1]: 220 nM

SMILES: C=Cc1ccc(-c2c(C)n(Cc3c(F)cccc3F)c(=O)n(CCN(C)CCc3ccccn3)c2=O)cc1
- Ki [1]: 340 nM

SMILES: COc1cccc(-c2c(C)n(Cc3c(F)cccc3F)c(=O)n(C[C@H](C)NCc3ccccc3)c2=O)c1F
- IC50 [2]: 38 nM
- Ki [1]: 25 nM
- Ki [3]: 25000 nM

SMILES: Cc1c(-c2ccc3c(c2)OC(F)(F)O3)c(=O)n(CCN(C)CCc2ccccn2)c(=O)n1Cc1c(F)cccc1F
- Ki [1]: 470 nM

SMILES: COc1cccc(-c2c(C)n(Cc3c(F)cccc3F)c(=O)n(CCN(C)CCc3ccccn3)c2=O)c1
- half-life [4]: 24 min
- AUC [5]: 23 ng·h/mL
- bioavailability [6]: 1.6%
- clearance [7]: 120 mL/min/kg

SMILES: Cc1c(-c2cccc(C(C)C)c2)c(=O)n(CCN(C)CCc2ccccn2)c(=O)n1Cc1c(F)cccc1F
- Ki [1]: 240 nM

SMILES: Cc1c(-c2ccccc2F)c(=O)n(CCN(C)CCc2ccccn2)c(=O)n1Cc1c(F)cccc1F
- Ki [1]: 81 nM

SMILES: CCC(CC)N[C@@H](C)Cn1c(=O)c(-c2cccc(OC)c2F)c(C)n(Cc2c(F)cccc2F)c1=O
- half-life [4]: 54 min
- AUC [5]: 110 ng·h/mL
- bioavailability [6]: 8.2%
- clearance [7]: 129 mL/min/kg

SMILES: COc1cccc(-c2c(C)n(Cc3c(F)cccc3F)c(=O)n(C[C@@H](C)NCc3nccs3)c2=O)c1F
- IC50 [2]: 6.1 nM
- half-life [4]: 78 min
- Ki [1]: 13 nM
- AUC [5]: 104 ng·h/mL
- bioavailability [6]: 6%
- clearance [7]: 97.3 mL/min/kg
- Ki [8]: 10000 nM

SMILES: CCOc1ccc(-c2c(C)n(Cc3c(F)cccc3F)c(=O)n(CCN(C)CCc3ccccn3)c2=O)cc1
- Ki [1]: 680 nM

SMILES: COc1cccc(-c2c(C)n(Cc3c(F)cccc3F)c(=O)n([C@H](C)CNCc3ccccc3C)c2=O)c1F
- Ki [1]: 7 nM

SMILES: COc1cccc(-c2c(C)n(Cc3c(F)cccc3F)c(=O)n(C[C@H](C)NCc3sccc3C)c2=O)c1F
- IC50 [2]: 4 nM
- Ki [1]: 4 nM
- Ki [3]: 3200 nM

SMILES: COc1cccc(-c2c(C)n(Cc3c(F)cccc3F)c(=O)n(CCN(C)CCc3ccccn3)c2=O)c1F
- Ki [1]: 3 nM

SMILES: Cc1c(-c2cccc(F)c2)c(=O)n(CCN(C)CCc2ccccn2)c(=O)n1Cc1c(F)cccc1F
- Ki [1]: 1200 nM

SMILES: COCc1ccc(-c2c(C)n(Cc3c(F)cccc3F)c(=O)n(CCN(C)CCc3ccccn3)c2=O)cc1
- Ki [1]: 1400 nM
